Measured values as given in ChEMBL document CHEMBL4184153, “Optimization of a series of heterocycles as survival motor neuron gene transcription enhancers” (Bioorg Med Chem Lett, 2017).
In brackets after ≈: the same amount, converted by molar mass. Activity calls are given as the source filed them. The calls are words filed in the database; no cut-off is given here.

Experiments:
HEK293 [1] = assay: Activation of SMN2 gene (unknown origin) transcription in HEK293 cells expressing SMN2-luc assessed as increase in SMN2 mRNA level at 0.1 to 50 uM after 24 hrs by luciferase reporter gene assay relative to control; assay type: cell-based
Outline: (§1)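 Luciferase reporter read-out of SMN2 expression; compounds tested at various concentrations (0.1 – 50 μM) against 0.1% DMSO controls. Dose-response curves fitted to give EC50 and percent maximum increase in SMN2 expression; values mean ± S.E.M.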

[2] = Activation of SMN2 gene (unknown origin) transcription in HEK293 cells expressing SMN2-luc assessed as increase in SMN2 mRNA level after 24 hrs by luciferase reporter gene assay; assay type: cell-based; conditions: HEK293, 24 h; outline: as §1
[3] = Half life in mouse microsomes; assay type: ADME, Microsome
[4] = Aqueous solubility of the compound at pH 7.4; assay type: physicochemical; conditions: aqueous medium
Homo sapiens [5] = organism: Homo sapiens; assay: Increase in SMN2 mRNA expression in SMA derived human fibroblasts assessed as increase in SMN protein aggregates (Gems)
HEK293 [6] = assay: Activation of SMN2 gene (unknown origin) transcription in HEK293 cells expressing SMN2-luc assessed as increase in SMN2 mRNA level after 24 hrs by qRT-PCR analysis; assay type: cell-based
Homo sapiens [7] = organism: Homo sapiens; assay: Increase in SMN2 mRNA expression in SMA derived human fibroblasts assessed as increase in SMN protein level
HEK293 [8] = assay: Activation of SMN1 gene (unknown origin) transcription in HEK293 cells assessed as increase in SMN1 exon 7 transcript level after 24 hrs by qRT-PCR analysis; assay type: cell-based
Mus musculus = assay: Increase in life span of SMNdelta7 SMA mouse model assessed as median survival days at 20 mg/kg, ip, administered once daily beginning at PND2 (reference value: 6 days)
[9] = biological target: Survival motor neuron protein (Homo sapiens, UniProt Q16637); assay: Stabilization of human SMN protein expressed in HEK293 cells expressing SMN2 promoter after 24 hrs by luciferase reporter gene assay; assay type: cell-based
Chain of Survival motor neuron protein (Q16637 whole entry): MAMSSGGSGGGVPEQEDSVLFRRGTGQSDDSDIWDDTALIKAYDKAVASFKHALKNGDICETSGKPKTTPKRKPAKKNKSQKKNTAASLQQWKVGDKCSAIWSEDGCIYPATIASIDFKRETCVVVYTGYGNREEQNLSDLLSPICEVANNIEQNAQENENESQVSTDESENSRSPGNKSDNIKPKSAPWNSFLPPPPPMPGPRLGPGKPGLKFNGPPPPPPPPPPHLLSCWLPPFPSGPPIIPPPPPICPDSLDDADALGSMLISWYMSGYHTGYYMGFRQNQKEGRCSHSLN

Row | SMILES | Activity (HEK293 [1]) | EC50 [2] | Emax (HEK293 [1]) | also measured
1 | COc1cc2c(c(OC)c1OC)C(c1cc(Cl)ccc1F)OCC(=O)N2C (stereo not given) | inactive |  |  | 
2 | COc1cc2c(c(OC)c1OC)C(c1cccc(Cl)c1Cl)CC(=O)N2 (stereo not given) | inactive |  |  | 
3 | COc1cc2c(c(OC)c1OC)C(c1cc(Br)ccc1F)C(C)C(=O)N2 (mixture of isomers) | inactive |  |  | 
4 | COc1ccc(F)c(C2NC(=O)Nc3cc(OC)c(OC)c(OC)c32)c1 (stereo not given) | inactive |  |  | 
5 | COc1cc2c(c(OC)c1OC)C(c1cccc(Br)c1)CC(=O)N2 (stereo not given) | inactive |  |  | 
6 | COc1cc2c(c(OC)c1OC)C(c1cc(F)ccc1F)NC(=O)N2 (stereo not given) |  | 17 µM | 100% | 
7 | COc1cc2c(c(OC)c1OC)C(c1cc(Cl)ccc1F)OC(C)C(=O)N2 (mixture of isomers) |  | 2.6 µM | 125% | 
8 | COc1cccc(C2NC(=O)Nc3cc(OC)c(OC)c(OC)c32)c1 (stereo not given) |  | 18 µM | 100% | 
9 | COc1cc2c(c(OC)c1OC)C(c1ccc(F)cc1)NC(=O)N2 (stereo not given) |  | 14 µM | 150% | 
10 | COc1cc2c(c(OC)c1OC)C(c1cc(Cl)ccc1F)=NCC(=O)N2 |  | 8.4 µM | 125% | 
11 | COc1cc2c(c(OC)c1OC)C(c1cc(Cl)ccc1F)NC(=O)N2 (racemic) |  | 4.1 µM | 263% | half-life [3]: 20 min; solubility [4]: 91 µM (≈ 33.4 µg/mL); fold change (FC) (Homo sapiens [5]): 2; Activity (HEK293 [6]): Active; fold change (FC) (Homo sapiens [7]): 2; Activity (HEK293 [8]): Active; median survival (Mus musculus): 15 days
12 | COc1cc2c(c(OC)c1OC)C(c1ccccc1F)N(C)C(=O)N2 (stereo not given) |  | 6 to 10 µM | 100 to 180% | 
13 | COc1cc2[nH]c(=O)nc(-c3cc(Cl)ccc3F)c2c(OC)c1OC | inactive |  |  | 
14 | COc1ccccc1C1NC(=O)Nc2cc(OC)c(OC)c(OC)c21 (stereo not given) | inactive |  |  | 
15 | COc1cc2c(c(OC)c1OC)C(c1cc(Br)ccc1F)CC(=O)N2 (stereo not given) |  | 8.3 µM | 186% | solubility [4]: < 1 µM
16 | COc1cc2c(c(OC)c1OC)C(c1ccc(F)c(F)c1)CC(=O)N2 (stereo not given) | inactive |  |  | 
17 | COc1cc2c(c(OC)c1OC)C(c1ccc(Cl)cc1F)NC(=O)N2 (stereo not given) |  | 6.3 µM | 150% | 
18 | COc1cc(Cl)ccc1C1NC(=O)Nc2cc(OC)c(OC)c(OC)c21 (stereo not given) |  | 7.8 µM | 200% | 
19 | COc1ccc(Cl)cc1C1NC(=O)Nc2cc(OC)c(OC)c(OC)c21 (stereo not given) |  | 3.6 µM | 225% | 
20 | COc1cc2c(c(OC)c1OC)C(c1cccc(F)c1)NC(=O)N2 (stereo not given) |  | 25 µM | 150% | 
21 | COc1cc2c(c(OC)c1OC)C(c1ccccc1Cl)NC(=O)N2 (stereo not given) | inactive |  |  | 

Row | SMILES | Activity (HEK293 [1]) | EC50 [2] | Emax (HEK293 [1]) | also measured
22 | COc1cc2c(c(OC)c1OC)C(c1cc([N+](=O)[O-])ccc1F)CC(=O)N2 (stereo not given) | inactive |  |  | 
23 | CCCN1C(=O)Nc2cc(OC)c(OC)c(OC)c2C1c1cccc(Cl)c1 (stereo not given) |  | 5.2 µM | 100% | 
24 | COc1cc2c(c(OC)c1OC)C(c1cc(Br)ccc1F)CC(=O)N2C (stereo not given) | inactive |  |  | 
25 | COc1cc2c(c(OC)c1OC)C(c1ccc(Cl)cc1)NC(=O)N2 (stereo not given) |  | 6.6 µM | 150% | 
26 | COc1cc2c(c(OC)c1OC)C(c1cc(C)ccc1F)NC(=O)N2 (stereo not given) |  | 4.3 µM | 125% | 
27 | COc1cc2c(c(OC)c1OC)C(c1ccccc1F)CC(=O)N2 (stereo not given) | inactive |  |  | 
28 | COc1ccc(C2NC(=O)Nc3cc(OC)c(OC)c(OC)c32)cc1 (stereo not given) | inactive |  |  | 
29 | COc1cc2c(c(OC)c1OC)C(c1ccc(Cl)c(Cl)c1)CC(=O)N2 (stereo not given) | inactive |  |  | 
30 | COc1cc2c(c(OC)c1OC)C(c1cc(C#N)ccc1F)NC(=O)N2 (stereo not given) | inactive |  |  | 
31 | COc1cc2c(c(OC)c1OC)C(c1ccc(Cl)cc1Cl)CC(=O)N2 (stereo not given) | inactive |  |  | 
32 | COc1cc2c(c(OC)c1OC)C(c1cc(-c3ccccc3)ccc1F)NC(=O)N2 (stereo not given) | inactive |  |  | 
33 | COc1ccc2c(c1OC)C(c1cc(Br)ccc1F)CC(=O)N2 (stereo not given) | inactive |  |  | 
34 | COc1cc2c(c(OC)c1OC)C(C)(c1cc(Cl)ccc1F)OCC(=O)N2 (stereo not given) | inactive |  |  | 
35 | COc1cc2c(c(OC)c1OC)C(c1cc(C(N)=O)ccc1F)CC(=O)N2 (stereo not given) | inactive |  |  | 
36 | COc1cc2c(c(OC)c1OC)C(c1cc(Cl)ccc1F)CC(=O)N2 (stereo not given) |  | 12 µM | 150% | 
37 | COc1cc2c(c(OC)c1OC)C(c1cc(Cl)ccc1F)OCC(=O)N2 (stereo not given) |  | 5.9 µM | 150% | half-life [3]: 3 min; solubility [4]: 58 µM (≈ 22.1 µg/mL)
38 | COc1cc2c(c(OC)c1OC)C(c1cc(C#N)ccc1F)CC(=O)N2 (stereo not given) | inactive |  |  | 
39 | COc1cc2c(c(OC)c1)C(c1cc(Br)ccc1F)CC(=O)N2 (stereo not given) | inactive |  |  | 
40 | COc1cc2c(c(OC)c1OC)C(c1cc(Cl)ccc1F)OC(=O)N2 (stereo not given) |  |  | 125% | 
41 | CC(C)c1cc(C(=O)Nc2ccc(F)c(Cl)c2)no1 |  |  | 242% | EC50 [9]: 1.8 µM
42 | COc1cc2c(c(OC)c1OC)C(c1cc(F)ccc1F)CC(=O)N2 (stereo not given) | inactive |  |  | 
